The source of these data is ChEMBL document CHEMBL4004837, “Synthesis and Characterization of Urofuranoic Acids: In Vivo Metabolism of 2-(2-Carboxyethyl)-4-methyl-5-propylfuran-3-carboxylic Acid (CMPF) and Effects on in Vitro Insulin Secretion” (J Med Chem, 2017).

For orientation: inhibition means the drop in the measured response relative to a control, in per cent. A high value points to a strong effect. What is called AUC is the area under the concentration-time curve, a measure of exposure. Read a high AUC as more exposure. One may read the Vd as the apparent volume that relates the amount in the body to the concentration in plasma or blood. Lower therefore signals little distribution into tissue.

Data set [1] concerns Plasma. In words: Drug metabolism in CD1 mouse plasma assessed as glycerol conjugate formation at 6 mg/kg, ip dosed once daily for 3 days followed by dosing of 1:1 mixtures of 2-(2-(Carboxy-13C)ethyl)-4-methyl-5-propylfuran-3-carboxylic-2-13C Acid and test compound on day 4 and 5 measured 1 hr post dose on day 5 by HPLC-MS analysis. The format is ADME, organism-based. To be noted: in vivo. The essentials:
(§1)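 CMPF given 6 mg/kg i.p. once daily for three days. On days four and five, 1:1 mixtures of stable-isotope-labelled and unlabelled CMPF were dosed. Mice were killed 1 h after the day-five dose. Plasma, adipose, muscle and liver were collected and analysed by HPLC-MS (MS/MS for product ions). Metabolites were identified by their distinctive isotope patterns from the labelled/unlabelled mixture.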

Data set [2] can be described thus: Drug metabolism in CD1 mouse muscle assessed as diacylglycerol conjugate formation at 6 mg/kg, ip dosed once daily for 3 days followed by dosing of 1:1 mixtures of 2-(2-(Carboxy-13C)ethyl)-4-methyl-5-propylfuran-3-carboxylic-2-13C Acid and test compound on day 4 and 5 measured 1 hr post dose on day 5 by HPLC-MS analysis. The class given is ADME, organism-based, Muscle tissue. As to conditions: in vivo. The essentials:
(§2)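 Mice received CMPF 6 mg/kg intraperitoneally for three days, then 1:1 labeled/unlabeled CMPF mixtures on days four and five. On day five they were euthanized 1 h post-dose, and plasma, adipose, muscle and liver were collected. Samples were analysed by HPLC-MS, with MS/MS of product ions. Metabolites were identified by the distinctive isotope patterns from the 1:1 label mixture.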

Data set [3] has as its system Plasma. In words: Drug metabolism in CD1 mouse plasma assessed as loss of C2 carboxyl during fragmentation at 6 mg/kg, ip dosed once daily for 3 days followed by dosing of 1:1 mixtures of 2-(2-Carboxyethyl)-4-methyl-5-propyl-(3-13C-furan)-3-13Ccarboxylate and test compound on day 4 and 5 measured 1 hr post dose on day 5 by HPLC-MS analysis. The format is ADME, organism-based. To be noted: in vivo. In a few lines: as §1

Data set [4] deals with Liver. In words: Drug metabolism in CD1 mouse liver assessed as loss of C2 carboxyl during fragmentation at 6 mg/kg, ip dosed once daily for 3 days followed by dosing of 1:1 mixtures of 2-(2-Carboxyethyl)-4-methyl-5-propyl-(3-13C-furan)-3-13Ccarboxylate and test compound on day 4 and 5 measured 1 hr post dose on day 5 by HPLC-MS analysis. The format is ADME, organism-based. To be noted: in vivo. The essentials:
as §2

Data set [5] is described as follows: Drug metabolism in CD1 mouse adipose assessed as monoacylglycerol conjugate formation at 6 mg/kg, ip dosed once daily for 3 days followed by dosing of 1:1 mixtures of 2-(2-(Carboxy-13C)ethyl)-4-methyl-5-propylfuran-3-carboxylic-2-13C Acid and test compound on day 4 and 5 measured 1 hr post dose on day 5 by HPLC-MS analysis. The format is ADME, organism-based, Adipose tissue. As to conditions: in vivo. The essentials:
as §2

Data set [6] deals with Plasma. In words: Drug metabolism in CD1 mouse plasma assessed as glucuronide conjugate formation at 6 mg/kg, ip dosed once daily for 3 days followed by dosing of 1:1 mixtures of 2-(2-(Carboxy-13C)ethyl)-4-methyl-5-propylfuran-3-carboxylic-2-13C Acid and test compound on day 4 and 5 measured 1 hr post dose on day 5 by HPLC-MS analysis. As to conditions: in vivo. The class given is ADME, organism-based. In a few lines:
as §1

Data set [7] in a line: Drug metabolism in CD1 mouse muscle assessed as oxidative metabolites formation at 6 mg/kg, ip dosed once daily for 3 days followed by dosing of 1:1 mixtures of 2-(2-(Carboxy-13C)ethyl)-4-methyl-5-propylfuran-3-carboxylic-2-13C Acid and test compound on day 4 and 5 measured 1 hr post dose on day 5 by HPLC-MS analysis. The format is ADME, organism-based, Muscle tissue. As to conditions: in vivo. In a few lines:
as §2

The target in another data set is CYP2C9 (Homo sapiens, UniProt P11712). In words: Inhibition of human microsomal CYP2C9 at 10 uM after 10 mins by single quad LC/MS analysis. The format is ADME. As to conditions: microsomes.
Sequence of CYP2C9 (P11712 whole entry): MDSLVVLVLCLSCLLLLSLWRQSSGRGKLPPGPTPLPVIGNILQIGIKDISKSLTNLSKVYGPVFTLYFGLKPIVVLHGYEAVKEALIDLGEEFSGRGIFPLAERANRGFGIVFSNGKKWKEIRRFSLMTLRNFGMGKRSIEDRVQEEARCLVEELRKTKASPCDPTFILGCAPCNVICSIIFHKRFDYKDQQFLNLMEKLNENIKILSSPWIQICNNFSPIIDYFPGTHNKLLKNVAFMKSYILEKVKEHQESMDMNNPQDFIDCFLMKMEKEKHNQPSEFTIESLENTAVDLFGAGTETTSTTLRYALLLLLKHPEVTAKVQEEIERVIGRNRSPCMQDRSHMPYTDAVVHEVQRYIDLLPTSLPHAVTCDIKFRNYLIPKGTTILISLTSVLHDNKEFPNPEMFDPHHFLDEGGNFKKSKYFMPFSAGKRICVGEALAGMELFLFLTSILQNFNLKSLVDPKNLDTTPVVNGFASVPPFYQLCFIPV
Data set [8] in a line: Drug metabolism in CD1 mouse adipose assessed as diacylglycerol conjugate formation at 6 mg/kg, ip dosed once daily for 3 days followed by dosing of 1:1 mixtures of 2-(2-Carboxyethyl)-4-methyl-5-(1-propyl-1-13C)furan-3-carboxylic Acid and test compound on day 4 and 5 measured 1 hr post dose on day 5 by HPLC-MS analysis. The class given is ADME, organism-based, Adipose tissue. To be noted: in vivo. The essentials:
as §2

Data set [9] in a line: Drug metabolism in CD1 mouse adipose assessed as oxidative metabolites formation at 6 mg/kg, ip dosed once daily for 3 days followed by dosing of 1:1 mixtures of 2-(2-(Carboxy-13C)ethyl)-4-methyl-5-propylfuran-3-carboxylic-2-13C Acid and test compound on day 4 and 5 measured 1 hr post dose on day 5 by HPLC-MS analysis. The format is ADME, organism-based, Adipose tissue. As to conditions: in vivo. The essentials: as §2

The nature of data set [10]: Drug metabolism in CD1 mouse adipose assessed as oxidative metabolites formation at 6 mg/kg, ip dosed once daily for 3 days followed by dosing of 1:1 mixtures of 2-(2-Carboxyethyl)-4-methyl-5-(1-propyl-1-13C)furan-3-carboxylic Acid and test compound on day 4 and 5 measured 1 hr post dose on day 5 by HPLC-MS analysis. The format is ADME, organism-based, Adipose tissue. To be noted: in vivo. The essentials:
as §2

A short description of data set [11]: AUC in mouse at 1 mg/kg, iv. The class given is ADME, organism-based. As to conditions: in vivo.
The nature of data set [12]: Drug metabolism in CD1 mouse adipose assessed as oxidative metabolites formation at 6 mg/kg, ip dosed once daily for 3 days followed by dosing of 1:1 mixtures of 2-(2-Carboxyethyl)-4-methyl-5-propyl-(3-13C-furan)-3-13Ccarboxylateand test compound on day 4 and 5 measured 1 hr post dose on day 5 by HPLC-MS analysis. The format is ADME, organism-based, Adipose tissue. As to conditions: in vivo. The essentials:
as §2

The subject of data set [13] is Liver. In words: Drug metabolism in CD1 mouse liver assessed as glycerol conjugate formation at 6 mg/kg, ip dosed once daily for 3 days followed by dosing of 1:1 mixtures of 2-(2-(Carboxy-13C)ethyl)-4-methyl-5-propylfuran-3-carboxylic-2-13C Acid and test compound on day 4 and 5 measured 1 hr post dose on day 5 by HPLC-MS analysis. The class given is ADME, organism-based. To be noted: in vivo. In a few lines:
as §2

Data set [14] has as its system Plasma. In words: Drug metabolism in CD1 mouse plasma assessed as oxidative metabolites formation at 6 mg/kg, ip dosed once daily for 3 days followed by dosing of 1:1 mixtures of 2-(2-Carboxyethyl)-4-methyl-5-propyl-(3-13C-furan)-3-13Ccarboxylateand test compound on day 4 and 5 measured 1 hr post dose on day 5 by HPLC-MS analysis. As to conditions: in vivo. The format is ADME, organism-based. The essentials:
as §1

Data set [15] has as its system Plasma. In words: Drug metabolism in CD1 mouse plasma assessed as monoacylglycerol conjugate formation at 6 mg/kg, ip dosed once daily for 3 days followed by dosing of 1:1 mixtures of 2-(2-Carboxyethyl)-4-methyl-5-propyl-(3-13C-furan)-3-13Ccarboxylateand test compound on day 4 and 5 measured 1 hr post dose on day 5 by HPLC-MS analysis. To be noted: in vivo. The format is ADME, organism-based. The essentials:
as §1

Data set [16] in a line: Volume of distribution in mouse at 1 mg/kg, iv. The class given is ADME, organism-based. As to conditions: in vivo. The essentials: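 Mouse pharmacokinetics after single intravenous CMPF dosing at 1 or 3 mg/kg. Plasma exposure was followed over time to derive AUC, C0, terminal half-life, clearance and volume of distribution.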
Data set [17] relates to Plasma. In words: Drug metabolism in CD1 mouse plasma assessed as glycerol conjugate formation at 6 mg/kg, ip dosed once daily for 3 days followed by dosing of 1:1 mixtures of 2-(2-Carboxyethyl)-4-methyl-5-(1-propyl-1-13C)furan-3-carboxylic Acid and test compound on day 4 and 5 measured 1 hr post dose on day 5 by HPLC-MS analysis. The class given is ADME, organism-based. To be noted: in vivo. In a few lines: as §1

A short description of data set [18]: Drug metabolism in CD1 mouse muscle assessed as loss of C2 carboxyl during fragmentation at 6 mg/kg, ip dosed once daily for 3 days followed by dosing of 1:1 mixtures of 2-(2-Carboxyethyl)-4-methyl-5-propyl-(3-13C-furan)-3-13Ccarboxylate and test compound on day 4 and 5 measured 1 hr post dose on day 5 by HPLC-MS analysis. The format is ADME, organism-based, Muscle tissue. To be noted: in vivo. In a few lines:
as §2

With `CCCc1oc(CCC(=O)O)c(C(=O)O)c1C`, the Drug metabolism entry in the data set on Plasma [1] was “Metabolite_Notdetected”; in data set [2], “Metabolite_Notdetected”; in the data set with Plasma [3], “Metabolite_Detected”; in the data set on Liver [4], “Metabolite_Detected”; in [5], “Metabolite_Notdetected”; with Plasma [6], “Metabolite_Detected”. In addition, the Drug metabolism result (in data set [7]; in [8]; in [9]; in data set [10]; in data set [12]; in the data set with Liver [13]) was “Metabolite_Notdetected” in each case. Moreover, the Drug metabolism result is “Metabolite_Notdetected” in the data set with Plasma [14], “Metabolite_Notdetected” with Plasma [15], “Metabolite_Notdetected” in the data set on Plasma [17] and “Metabolite_Detected” in data set [18]. This compound had an inhibition at 10 min, 10 µM against CYP2C9 of 0%. The same compound displayed an AUC in data set [11] of 89.3 µM·h. The Vd in data set [16] is 0.2 L/kg.
